Results reported in ChEMBL document CHEMBL1275403 (J Med Chem, 2010).

Legend:
ScGT1 [1] = assay: Antiprion activity against scrapie prion protein-infected mouse ScGT1 cells assessed as accumulation of PrPSc at 0.2 uM after 5 days by Western blotting; format: cell-based
Outline: (§1)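 ScGT1 cells in DMEM with 10% FBS were split 1:10 into Petri dishes and grown 2 days at 37 °C, 5% CO2. Non-toxic compound concentrations (10 nM–2 μM) were then added. After 5 days, cell proteins were extracted, quantified, proteinase K-digested and western-blotted. PK-resistant PrPSc was quantified by densitometry. EC50 is half-maximal inhibition. Values are mean of three experiments with SD.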

[2] = Cytotoxicity against mouse ScGT1 cells assessed as cell viability at 0.2 uM after 5 days by calcein-AM assay; format: cell-based; conditions: read-out: Activity
Outline: (§2)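 ScGT1 cells in DMEM with 10% FBS were plated at 25000 cells/well. Compounds were dissolved in DMSO, diluted in PBS and added at 10 nM–10 μM. Cells were incubated 5 days at 37 °C, 5% CO2. Viability was read by calcein-AM fluorescence as average percent viable cells versus untreated control. Values are mean of three experiments with SD.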

[3] = Cytotoxicity against mouse ScGT1 cells assessed as cell viability at 1 uM after 5 days by calcein-AM assay; format: cell-based; conditions: read-out: Activity; outline: as §2
[4] = Antioxidant activity in mouse ScGT1 cells assessed as inhibition of ROS formation at 1 uM after 3 hrs by TBARS assay; format: functional; conditions: ScGT1, 3 h
Outline: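 ScGT1 cells were treated at 1 μM, and lipid hydroperoxides and aldehydes were measured by the TBARS assay. Results are expressed as average percent TBARS of treated cells versus untreated cells. A water-soluble vitamin E derivative served as positive control. Values are mean ± SD, n = 3.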

ScGT1 [5] = assay: Antiprion activity against scrapie prion protein-infected mouse ScGT1 cells assessed as accumulation of PrPSc at 1 uM after 5 days by Western blotting; format: cell-based; outline: as §1
[6] = Inhibition of scrapie prion protein-mediated lag phase prion fibril formation after 72 hrs by amyloid seeding assay
Outline: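 In vitro amyloid seeding assay of recombinant PrP fibril formation, with compounds at 2 μM. The read-out is lag phase in hours, compared against an untreated control. Significance was tested by Student's t-test, n = 4.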

[7] = Antiprion activity against scrapie prion protein-infected mouse ScGT1 cells assessed as accumulation of PrPSc after 5 days by Western blotting; format: cell-based; conditions: ScGT1, 120 h; outline: as §1
[8] = Cytotoxicity against mouse ScGT1 cells assessed as cell viability at EC50 after 5 days by calcein-AM assay; format: cell-based; conditions: read-out: INH; outline: as §2

| Structure (SMILES) | inhibition (ScGT1 [1]) | viability at 120 h, 0.2 µM [2] | viability at 120 h, 1 µM [3] | inhibition at 1 µM [4] | inhibition (ScGT1 [5]) | TIME [6] | EC50 [7] | viability at 120 h [8] |
| --- | --- | --- | --- | --- | --- | --- | --- | --- |
| COc1ccc2nc3cc(Cl)ccc3c(NCCCNCCCNC3=CC(=O)C(NCCCNCCCNc4c5ccc(Cl)cc5nc5ccc(OC)cc45)=CC3=O)c2c1 | 5.4% | 65.8% | 1.5% |  |  |  |  |  |
| Cc1c(C)c2c(c(C)c1O)CCC(C)(C(=O)O)O2 (configuration not stated) [TROLOX] |  |  |  | 71% |  |  |  |  |
| COc1ccc2nccc(NCCCNC3=CC(=O)C(NCCCNc4ccnc5ccc(OC)cc45)=CC3=O)c2c1 |  |  | 87.2% |  | 4.7% |  |  |  |
| O=C1C=C(NCCNc2ccnc3cc(Cl)ccc23)C(=O)C=C1NCCNc1ccnc2cc(Cl)ccc12 |  |  | 115% |  | 6.2% |  |  |  |
| O=C1C=C(NCCCNCCCNc2ccnc3cc(Cl)ccc23)C(=O)C=C1NCCCNCCCNc1ccnc2cc(Cl)ccc12 |  |  | 105% | 83% | 49.1% | 40 h | 1200 nM | 91.3% |
| O=C1C=C(NCCCNc2ccnc3cc(Cl)ccc23)C(=O)C=C1NCCCNc1ccnc2cc(Cl)ccc12 |  |  | 100% | 83% | 85.5% | 53 h | 730 nM | 99.6% |
| COc1ccc2nc3cc(Cl)ccc3c(NCCNC3=CC(=O)C(NCCNc4c5ccc(Cl)cc5nc5ccc(OC)cc45)=CC3=O)c2c1 | 3.1% | 80.1% | 18.2% |  |  |  |  |  |
| COc1ccc2nc3cc(Cl)ccc3c(NCCCN3CCN(CCCNc4c5ccc(Cl)cc5nc5ccc(OC)cc45)CC3)c2c1 |  |  | 75.6% | 93% | 102% | 55 h | 320 nM | 92.4% |
| O=C1C=C(NCCCNc2ccnc3cc(Cl)ccc23)C(=O)c2ccccc21 |  |  | 94.3% |  | 2.9% |  |  |  |
| O=C1C=C(NCCCNc2c3c(nc4cc(Cl)ccc24)CCCC3)C(=O)C=C1NCCCNc1c2c(nc3cc(Cl)ccc13)CCCC2 |  |  | 78.6% | 69% | 105% | 57 h | 170 nM | 102% |
| O=C1C=C(NCCNc2c3c(nc4ccccc24)CCCC3)C(=O)C=C1NCCNc1c2c(nc3ccccc13)CCCC2 |  |  | 108% |  | 7.1% |  |  |  |
| COc1ccc2nc3cc(Cl)ccc3c(NCCCNC3=CC(=O)C(NCCCNc4c5ccc(Cl)cc5nc5ccc(OC)cc45)=CC3=O)c2c1 |  |  | 65.5% | 83% | 89.7% | 45 h | 680 nM | 75.2% |
| O=C1C=C(NCCCNCCCNc2c3c(nc4ccccc24)CCCC3)C(=O)C=C1NCCCNCCCNc1c2c(nc3ccccc13)CCCC2 |  |  | 95.4% |  | 3.4% |  |  |  |
